Key:
[1] = test system: Aspergillus terreus; assay: Antifungal activity against Aspergillus terreus 05-202844 after 24 to 72 hrs by broth microdilution method; assay type: functional
Summary of the method: (§1)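 Broth microdilution MIC per CLSI M27-A3 (yeasts) or M38-A2 (molds). RPMI 1640 with L-glutamine, without bicarbonate, buffered to pH 7.0 with 0.165 M MOPS. Final test range for the compounds was 0.175–87.5 μM. Incubation at 35°C with visual reading at 24–72 h. MIC was the lowest concentration giving 100% inhibition versus the growth control (azoles 50% or 100%, by organism). Each isolate was run in duplicate in two independent experiments.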

[2] = test system: Cryptococcus neoformans; assay: Antifungal activity against Cryptococcus neoformans 05-202523 after 24 to 72 hrs by broth microdilution method; assay type: functional; summary of the method: as §1
[3] = test system: Candida albicans; assay: Antifungal activity against Candida albicans ATCC 10231 after 48 to 72 hrs; assay type: functional
Summary of the method: (§2)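 MFC: after the MIC read, 30-μl aliquots from each well without visible growth were plated onto Sabouraud dextrose agar and incubated at 35°C. Reading was at 48–72 h for yeasts and up to 7 days for molds. MFC was the lowest concentration with no colonies.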

[4] = test system: Aspergillus fumigatus; assay: Antifungal activity against Aspergillus fumigatus 05-203114 after 24 to 72 hrs by broth microdilution method; assay type: functional; summary of the method: as §1
[5] = test system: Pichia kudriavzevii; assay: Antifungal activity against Candida krusei ATCC 6258 after 48 to 72 hrs; assay type: functional; summary of the method: as §2
[6] = test system: Pichia kudriavzevii; assay: Antifungal activity against Candida krusei ATCC 9258 after 24 to 72 hrs by broth microdilution method; assay type: functional; summary of the method: as §1
[7] = test system: Candida albicans; assay: Antifungal activity against Candida albicans ATCC 90028 after 48 to 72 hrs; assay type: functional; summary of the method: as §2
[8] = test system: Nakaseomyces glabratus; assay: Antifungal activity against Candida glabrata 04-202345 after 48 to 72 hrs; assay type: functional; summary of the method: as §2
[9] = test system: Cunninghamella bertholletiae; assay: Antifungal activity against Cunninghamella bertholletiae 99-12187 after 24 to 72 hrs by broth microdilution method; assay type: functional; summary of the method: as §1
[10] = test system: Clavispora lusitaniae; assay: Antifungal activity against Candida lusitaniae after 48 to 72 hrs; assay type: functional; conditions: for MFC: Clavispora lusitaniae; summary of the method: as §2
[11] = test system: Cryptococcus neoformans; assay: Antifungal activity against Cryptococcus neoformans after 48 to 72 hrs; assay type: functional; conditions: for MFC: Cryptococcus neoformans; summary of the method: as §2
[12] = test system: Cryptococcus gattii species complex; assay: Antifungal activity against Cryptococcus gattii after 48 to 72 hrs; assay type: functional, Cryptococcus bacillisporus; conditions: for MFC: Cryptococcus gattii species complex; summary of the method: as §2
[13] = test system: Cryptococcus gattii species complex; assay: Antifungal activity against Cryptococcus gattii 05-200122 after 24 to 72 hrs by broth microdilution method; assay type: functional, Cryptococcus bacillisporus; summary of the method: as §1
[14] = test system: Aspergillus flavus; assay: Antifungal activity against Aspergillus flavus 05-203758 after 24 to 72 hrs by broth microdilution method; assay type: functional; summary of the method: as §1
[15] = test system: Cryptococcus neoformans; assay: Antifungal activity against Cryptococcus neoformans after 24 to 72 hrs by broth microdilution method; assay type: functional; summary of the method: as §1
[16] = Antifungal activity against Paecilomyces lilacinus 05-200601 after 24 to 72 hrs by broth microdilution method; assay type: functional; conditions: Purpureocillium lilacinum
Summary of the method: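 Mold isolates subcultured on potato dextrose agar, then tested by CLSI M38-A2 broth microdilution in RPMI 1640 (L-glutamine, no bicarbonate) buffered to pH 7.0 with 0.165 M MOPS. Compounds were dissolved in water and tested at a final 0.175–87.5 μM. Plates were incubated at 35°C. MIC was read visually as the lowest concentration giving 100% inhibition versus the growth control. Each isolate was run in duplicate in two independent experiments.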

[17] = Toxicity against human erythrocytes assessed as hemolysis; assay type: cell-based, Erythrocyte
[18] = test system: Candida parapsilosis; assay: Antifungal activity against Candida parapsilosis ATCC 22019 after 48 to 72 hrs; assay type: functional; conditions: Lodderomyces parapsilosis; summary of the method: as §2
[19] = test system: Nakaseomyces glabratus; assay: Antifungal activity against Candida glabrata 04-202345 after 24 to 72 hrs by broth microdilution method; assay type: functional; summary of the method: as §1
[20] = test system: Candida tropicalis; assay: Antifungal activity against Candida tropicalis 04-202361 after 48 to 72 hrs; assay type: functional
Summary of the method: (§3)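 CLSI M27-A3 broth microdilution for yeasts in RPMI 1640 with L-glutamine and no bicarbonate, buffered with 0.165 M MOPS to pH 7.0. Compounds were dissolved in water and tested at 0.175–87.5 μM final, 35°C. MIC was read visually at 24–72 h as 100% inhibition versus growth control. For MFC, 30 μl from clear wells went onto SDA at 35°C for 48–72 h, reading the lowest concentration without colonies. Duplicates, two independent runs.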

[21] = test system: Candida tropicalis; assay: Antifungal activity against Candida tropicalis 04-202361 after 24 to 72 hrs by broth microdilution method; assay type: functional; summary of the method: as §1
[22] = test system: Aspergillus flavus; assay: Antifungal activity against Aspergillus flavus ATCC 204304 after 48 to 72 hrs; assay type: functional; summary of the method: as §2
[23] = Antifungal activity against Exophiala jeanselmei 03-200268 after 48 to 72 hrs; assay type: functional
Summary of the method: (§4)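 CLSI M38-A2 broth microdilution for molds in RPMI 1640 with L-glutamine and no bicarbonate, buffered with 0.165 M MOPS to pH 7.0. Compounds were dissolved in water and tested at 0.175–87.5 μM final, 35°C, up to 7 days. MIC was read visually as 100% inhibition versus growth control. For MFC, clear wells were plated on SDA and the lowest concentration with no colonies taken. Each isolate was run in duplicate, two independent experiments.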

[24] = test system: Pichia kudriavzevii; assay: Antifungal activity against Candida krusei […] after 48 to 72 hrs; assay type: functional; summary of the method: as §2
[25] = test system: Aspergillus terreus; assay: Antifungal activity against Aspergillus terreus 05-202844 after 48 to 72 hrs; assay type: functional; summary of the method: as §2
[26] = test system: Lomentospora prolificans; assay: Antifungal activity against Scedosporium prolificans 05-203060 after 48 to 72 hrs; assay type: functional; summary of the method: as §4
[27] = test system: Cunninghamella bertholletiae; assay: Antifungal activity against Cunninghamella bertholletiae 99-12187 after 48 to 72 hrs; assay type: functional; conditions: in the assay text read “for up to 7 days” for “after 48 to 72 hrs”; summary of the method: as §2
[28] = test system: Aspergillus fumigatus; assay: Antifungal activity against Aspergillus fumigatus 05-203114 after 48 to 72 hrs; assay type: functional; summary of the method: as §4
[29] = test system: Aspergillus fumigatus; assay: Antifungal activity against Aspergillus fumigatus ATCC 204305 after 48 to 72 hrs; assay type: functional; summary of the method: as §4
[30] = test system: Candida parapsilosis; assay: Antifungal activity against Candida parapsilosis 04-202398 after 48 to 72 hrs; assay type: functional; conditions: Lodderomyces parapsilosis; summary of the method: as §3
[31] = test system: Exophiala spinifera; assay: Antifungal activity against Exophiala spinifera 03-200803 after 48 to 72 hrs; assay type: functional; summary of the method: as §4
[32] = test system: Aspergillus flavus; assay: Antifungal activity against Aspergillus flavus 05-203758 after 48 to 72 hrs; assay type: functional; summary of the method: as §4

| Compound | MIC [1] | MIC [2] | MIC [4] | MFC50 [10] | MFC90 [10] | MFC [10] | MFC50 [11] | MFC90 [11] | MFC [11] | MFC50 [12] | MFC90 [12] | MFC [12] | MIC [13] | MIC [14] | MIC [15] | MIC50 [15] | MIC90 [15] | MIC [16] | HC50 [17] | IC50 [17] | also measured |
| --- | --- | --- | --- | --- | --- | --- | --- | --- | --- | --- | --- | --- | --- | --- | --- | --- | --- | --- | --- | --- | --- |
| C=CCCCc1cc[n+](CCCCCCCCCCCC[n+]2ccc(CCCC=C)cc2)cc1.[Cl-].[Cl-] | 1.48 µg/mL | 11.8 µg/mL | > 47.3 µg/mL | 2.93 µg/mL | 5.87 µg/mL | 1.47 µg/mL | 5.87 µg/mL | 11.74 µg/mL | 2.94 µg/mL | 2.94 µg/mL | 2.94 µg/mL | 2.94 µg/mL | 1.48 µg/mL | > 47.3 µg/mL | 3.83 µg/mL | 2.94 µg/mL | 5.87 µg/mL | > 47.3 µg/mL | > 129 µM | > 48 µM | MFC [3]: 5.9 µg/mL; MFC [5]: 11.8 µg/mL; MIC [6]: 11.8 µg/mL; MFC [7]: 2.96 µg/mL; MFC [8]: 3 µg/mL; MIC [9]: > 47.3 µg/mL; MFC [18]: 2.96 µg/mL; MIC [19]: 1.5 µg/mL; MFC [20]: 5.9 µg/mL; MIC [21]: 1.48 µg/mL |
| CCCCCc1cc[n+](CCCCCCCCCCCC[n+]2ccc(CCCCC)cc2)cc1.[Cl-].[Cl-] | 5.9 µg/mL | 47.3 µg/mL | 47.3 µg/mL | 1.48 µg/mL | 1.48 µg/mL | 0.75 µg/mL | 1.48 µg/mL | 47 µg/mL | 1.48 µg/mL | 1.48 µg/mL | 1.48 µg/mL | 0.75 µg/mL | 0.74 µg/mL | 47.3 µg/mL | 2.41 µg/mL | 1.48 µg/mL | 5.91 µg/mL | > 47.3 µg/mL | > 129 µM | > 48 µM | MFC [5]: 11.8 µg/mL; MFC [22]: 47.3 µg/mL; MIC [6]: 5.9 µg/mL; MFC [23]: 2.96 µg/mL; MFC [24]: 11.8 µg/mL; MFC [25]: 11.8 µg/mL; MIC [9]: 47.3 µg/mL; MFC [26]: 2.96 µg/mL; MFC [18]: 1.48 µg/mL; MIC [19]: 1.48 µg/mL; MIC [21]: 0.74 µg/mL |
| CCCCCCc1cc[n+](CCCCCCCCCCCC[n+]2ccc(CCCCCC)cc2)cc1.[Cl-].[Cl-] | 0.79 µg/mL | 6.3 µg/mL | 12.7 µg/mL | 0.79 µg/mL | 6.22 µg/mL | 0.79 µg/mL | 0.79 µg/mL | 12.45 µg/mL | 0.79 µg/mL | 0.79 µg/mL | 0.79 µg/mL | 0.79 µg/mL | 0.79 µg/mL | 25.3 µg/mL | 1.19 µg/mL | 0.79 µg/mL | 3.11 µg/mL | 50.7 µg/mL | > 129 µM | > 48 µM | MFC [27]: 25.3 µg/mL; MFC [22]: 25.3 µg/mL; MFC [28]: 50.7 µg/mL; MIC [9]: 12.7 µg/mL; MFC [29]: 50.7 µg/mL; MFC [30]: 50.7 µg/mL; MIC [19]: 0.79 µg/mL; MIC [21]: 0.79 µg/mL |
| CCCCCc1cc[n+](CCCCCCCCCCCC[n+]2ccc(CCCCC)c(C)c2)cc1C.[Cl-].[Cl-] | 0.7 µg/mL | 12.7 µg/mL | 25.3 µg/mL | 3.11 µg/mL | 6.22 µg/mL | 1.56 µg/mL | 0.79 µg/mL | 12.45 µg/mL | 0.79 µg/mL | 0.79 µg/mL | 0.79 µg/mL | 0.79 µg/mL | 0.79 µg/mL | 25.3 µg/mL | 1.28 µg/mL | 0.79 µg/mL | 3.11 µg/mL | > 50.7 µg/mL | > 129 µM | > 48 µM | MFC [31]: 1.58 µg/mL; MFC [22]: 25.3 µg/mL; MFC [8]: 3.2 µg/mL; MFC [26]: 6.83 µg/mL; MFC [29]: 50.7 µg/mL; MFC [30]: 50.7 µg/mL; MIC [19]: 0.79 µg/mL; MFC [32]: 50.7 µg/mL; MFC [20]: 1.58 µg/mL; MIC [21]: 0.79 µg/mL |
